AI-2 QS modul = modulators of Vibrio harveyi AI-2 quorum sensing system; 300,000 compounds, 0.4% hits; Vibrio harveyi JMH597 AI-2 luminescence/OD600 ratio, 9 h; hits give low values; strain lacks LuxN and CqsS sensors; 0 = neutral-control median; AID 2094; activity change, % at 7.5 µM; in the data active = activity change below about -75%, passing the limit was not always enough; inconclusive = no clear call, values can overlap the other calls;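 also: luminescence divided by OD600 gain over 9 h not by final OD600 alone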
HTR2A ag = agonists of mouse serotonin 5-HT2A receptor (HTR2A); P35363; CHO-K1 mHTR2A beta-arrestin complementation, luminescence; percent of 30 µM serotonin response; activation, % at 7.6 µM; 360,000 compounds, 0.66% hits; AID 624169;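 active = activation above a run cutoff, the mean activation of all tested compounds plus 3 SD, cut at about 14% in these data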;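 also: 0% = plate median of compound wells and 100% = 30 µM serotonin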
MsrA inh = inhibits bovine methionine sulfoxide reductase A; inhibition, % at 15.5 µM; purified bovine MsrA, absorbance read-out; 360,000 compounds, 0.75% hits; in the data active = inhibition above about 4.5%;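 also: 0% = vehicle wells with enzyme and 100% = reference inhibitor wells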
bovine MsrA act = activates bovine MsrA enzyme; 360,000 compounds, 0.3% hits; activation, % at 10.6 µM; purified bovine MsrA, absorbance read-out; in the data active = activation above about 7.5%;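 also: 0% = vehicle and 100% = reference activator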
AHR activator = activates the human aryl hydrocarbon receptor | P35869 | AHR-responsive luciferase reporter cells, luminescence | activation, % at 5 µM | 320,000 compounds, 2.5% hits | AID 2796; in the data active = activation above about 47%;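 also: 0% = vehicle wells and 100% = reference agonist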
Target sequence (P35869 whole entry, looked up): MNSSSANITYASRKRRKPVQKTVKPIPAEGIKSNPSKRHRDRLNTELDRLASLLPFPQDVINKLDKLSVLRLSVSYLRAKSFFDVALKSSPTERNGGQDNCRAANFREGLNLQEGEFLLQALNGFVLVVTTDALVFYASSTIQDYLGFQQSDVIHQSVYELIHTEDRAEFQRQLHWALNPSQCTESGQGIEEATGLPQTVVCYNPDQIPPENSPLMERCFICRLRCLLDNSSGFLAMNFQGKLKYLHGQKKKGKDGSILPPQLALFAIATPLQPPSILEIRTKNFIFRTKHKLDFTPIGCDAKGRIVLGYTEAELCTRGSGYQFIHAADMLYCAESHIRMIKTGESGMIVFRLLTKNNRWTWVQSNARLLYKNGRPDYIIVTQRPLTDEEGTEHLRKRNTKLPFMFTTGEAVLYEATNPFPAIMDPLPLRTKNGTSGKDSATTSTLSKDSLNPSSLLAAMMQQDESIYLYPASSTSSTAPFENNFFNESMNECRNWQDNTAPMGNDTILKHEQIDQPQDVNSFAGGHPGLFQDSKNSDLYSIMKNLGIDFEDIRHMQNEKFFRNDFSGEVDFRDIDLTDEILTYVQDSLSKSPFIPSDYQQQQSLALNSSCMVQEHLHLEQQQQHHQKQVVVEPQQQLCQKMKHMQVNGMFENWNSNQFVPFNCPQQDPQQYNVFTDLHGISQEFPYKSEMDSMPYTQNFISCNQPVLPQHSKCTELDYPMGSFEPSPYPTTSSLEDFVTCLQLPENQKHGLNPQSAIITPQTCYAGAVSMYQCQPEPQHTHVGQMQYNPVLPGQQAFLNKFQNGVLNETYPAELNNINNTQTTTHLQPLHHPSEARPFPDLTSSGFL
TbMetRS inhib = Trypanosoma brucei MetRS inhibition. inhibition, % at 11.9 µM. 360,000 compounds, 0.4% hits. purified T. brucei MetRS, ATP depletion, Kinase-Glo luminescence. AID 624268;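 active = inhibition above a per-plate cutoff of the control wells' mean inhibition plus 3 SD, cut at about 5.5% in these data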;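 also: 0% = DMSO wells median and 100% = median of wells with control inhibitor compound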
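Assay system: T. brucei methionyl-tRNA synthetase, purified | Medium: HEPES buffer with MgCl2, KCl, DTT, spermine, BSA, pyrophosphatase | Compound: 11.9 µM single point | Incubation: 15 min enzyme-compound preincubation, 2 h reaction, 10 min detection, 25 °C | Measured by: Kinase-Glo luciferase luminescence reporting remaining unconsumed ATP | Measure: % inhibition normalized to control-well medians | Replication: Singlicate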
Tb MetRS conf = confirmation of Trypanosoma brucei MetRS inhibitors. shares compounds with TbMetRS inhib. T. brucei MetRS enzyme, luminescence (ATP depletion). inhibition, % at 11.9 µM. 1,400 compounds, 93% hits; in the data active = inhibition above about 7%
Jurkat tox = kills Jurkat cells in T. brucei MetRS counterscreen | 1,400 compounds, 12% hits | shares compounds with TbMetRS inhib | Jurkat cells viability, ATP luminescence | AID 624413 | inhibition, % at 8.3 µM; in the data active = inhibition above about 15%;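 also: 0% = vehicle and 100% = reference inhibitor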
Tb MetRS inh FP = inhibits T. brucei methionyl tRNA synthetase in orthogonal FP test. purified T. brucei MetRS, fluorescence polarization. 1,400 compounds, 44% hits. inhibition, % at 11.9 µM. shares compounds with TbMetRS inhib; in the data active = inhibition above about 17%;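 also: 0% = vehicle wells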
An asterisk follows results filed as active; ? = inconclusive; · = no result given. Rows were chosen to be rich in hits. Some 4.4% of all compounds tested hit in one or more screens of this group.

SMILES | AI-2 QS modul | HTR2A ag | MsrA inh | bovine MsrA act | AHR activator | TbMetRS inhib | Tb MetRS conf | Jurkat tox | Tb MetRS inh FP
NC(=NCc1ccccc1)NN=Cc1ccnc2ccccc12 | · | -10.9 | 1.5 | -3.6 | · | 7.1* | 10.4* | 11.9 | 7.4
Nc1cc(C(=O)OCC(=O)NCc2ccc(F)cc2)ccc1Cl | 15.7 | 2.9 | 0.7 | -1.9 | -0.5 | 43.0* | 62.6* | -3.9 | 33.8*
COc1ccc(CCN2C(=O)CCC2(C)c2nnnn2Cc2ccccc2)cc1OC (centres undefined) | · | 4.3 | 1.3 | -10.3 | · | -1.8 | · | · | ·
CC(=O)Nc1ccc(S(=O)(=O)N2CCN(c3ccc([N+](=O)[O-])cc3)CC2)cc1 | 21.2 | -2.0 | 0.9 | -2.8 | · | 0.8 | · | · | ·
Nc1[nH]c(C(=O)c2ccc(Br)cc2)c(-c2ccncc2)c1C(=O)c1ccccc1 | · | · | 1.1 | · | · | · | · | · | ·
N#Cc1ccccc1OCC(=O)Nc1cc(S(=O)(=O)N2CCCCC2)ccc1N1CCOCC1 | · | 3.3 | -0.6 | -5.9 | · | -0.3 | · | · | ·
COc1ccc(/C=N/n2c(=O)[nH]c3c([nH]c4ccc(Br)cc43)c2=O)cc1CN1CCOCC1 | 24.1 | 1.9 | -0.2 | 0.4 | 56.3* | 6.2* | 13.9* | 10.6 | 8.8
CCOC(=O)c1cccc(C2=CC(=O)C[C@H](c3ccc(Cl)cc3)C2)c1 | · | 2.1 | -1.0 | -3.7 | 0.4 | 0.0 | · | · | ·
Cc1ccc(S(=O)(=O)N2CCN(CN3C(=O)CC4(CCCC4)C3=O)CC2)cc1 | · | 1.9 | 0.6 | -0.8 | · | 0.3 | · | · | ·
Cc1ccc(C(=O)Nc2cc(C(C)C)c(O)c(C(C)C)c2)cc1 | 3.7 | -2.5 | 0.4 | -2.8 | 2.8 | 0.1 | · | · | ·
CC(C)(C)c1ccc(OC(=O)c2ccc3nsnc3c2)cc1 | -34.2 | -0.5 | 0.4 | -1.6 | 7.3 | -0.1 | · | · | ·
O=C(NCC1CC1)c1ccc(Nc2nc3ccc(Br)cc3[nH]2)cc1 | -10.0 | -9.3 | 0.5 | -1.6 | 31.2 | 7.3* | 45.9* | 8.0 | 20.0*
Cc1cc(OCC(=O)OCC(=O)NC2CCS(=O)(=O)C2)ccc1Cl (centres undefined) | · | 2.9 | -0.7 | 1.9 | · | 0.0 | · | · | ·
Cc1cc(C)n(CCC(=O)N/N=C/c2c(O)ccc3ccccc23)n1 | -0.7 | -1.3 | 3.4 | -7.7 | 62.1* | 6.5* | 13.9* | 86.8* | 10.7
O=C(CCNS(=O)(=O)c1ccc(Br)s1)NC1CCCC1 | -30.8 | 0.4 | 0.7 | -2.4 | 1.8 | 0.0 | · | · | ·
O=C(NCCCCc1ccccc1)Nc1cccc(F)c1 | -7.4 | -2.1 | -1.5 | -3.1 | 2.1 | 10.7* | 44.2* | -1.8 | 34.9*
Cc1nnc(Nc2ccc(F)cc2)c2ccccc12 | 11.5 | 0.6 | 1.1 | 2.8 | 41.7 | -0.4 | · | · | ·
Cc1nccn1CC(O)COc1ccc(Cl)cc1Cl (centres undefined) | · | 0.7 | -1.0 | -11.5 | -1.5 | 9.5* | 11.3* | 7.5 | -2.3
CC1=NN(c2ccc(C)cc2C)C(=O)C1C(c1ccccc1)C1C(=O)N(c2ccc(C)cc2C)N=C1C (centres undefined) | 13.0 | -0.1 | · | 2.5 | 0.8 | 0.0 | · | · | ·
CN(C)CCOCCOc1ccc(Cl)cc1Br | 16.4 | -6.8 | 1.0 | -2.7 | 12.3 | 5.7* | 9.5* | 3.7 | 7.8
C(=N\Nc1nc2ccccc2[nH]1)/c1c[nH]c2ccccc12 | 2.8 | -11.2 | 0.4 | -3.8 | 107.8* | 11.9* | 25.8* | 12.8 | 47.4*
O=C(CNC(=O)c1cccc(Br)c1)N/N=C/c1ccc[nH]1 | -1.0 | -3.9 | 2.0 | -4.1 | -1.7 | 20.1* | 53.4* | 14.6 | 24.4*
O=C(Nc1ccccc1)c1nc2ccccc2s1 | 21.7 | -1.6 | 1.0 | -2.7 | 33.2 | -0.3 | · | · | ·
Cc1ccccc1NCC(=O)N=Nc1c(O)[nH]c2ccc([N+](=O)[O-])cc12 | 1.3 | -7.2 | 2.5 | -3.4 | 9.3 | 0.5 | · | · | ·
CCC(=O)N1CCCN(S(=O)(=O)c2ccc(C)cc2)C1c1ccc(OC)cc1 (centres undefined) | -6.3 | -4.9 | 0.8 | -3.6 | 0.3 | -0.3 | · | · | ·
SMILES | AI-2 QS modul | HTR2A ag | MsrA inh | bovine MsrA act | AHR activator | TbMetRS inhib | Tb MetRS conf | Jurkat tox | Tb MetRS inh FP
O=C(NCc1nc2ccccc2[nH]1)C1=C[C@@H](C2CCCCC2)C[C@@H](OCCCCO)O1 | 7.4 | 1.4 | 0.3 | -1.0 | 3.9 | 48.3* | 83.2* | -6.8 | 62.0*
COc1ccc(NC(=O)COC(=O)CCCOc2ccc(Cl)cc2Cl)cc1 | -0.7 | -2.5 | 0.3 | -0.9 | 0.6 | 7.0* | 17.2* | -8.0 | 23.0*
Nc1ccc2nc(CCCCc3nc4ccccc4[nH]3)[nH]c2c1 | 4.2 | 0.5 | -0.1 | -1.4 | · | 9.3* | 14.2* | 3.2 | 5.0
CCN(CC)S(=O)(=O)c1ccc(N2CCOCC2)c(NCC(=O)Nc2ccc(F)cc2)c1 | 9.1 | -0.3 | -0.6 | -8.7 | -0.7 | 22.1* | 32.7* | 0.6 | 15.4
O=C(CSc1nnc2c(n1)[nH]c1ccccc12)NCc1ccccc1F | 9.9 | 14.9* | 0.1 | -2.3 | 4.4 | 6.5* | 44.5* | 4.9 | 27.4*
COc1ccc(-c2cc(=O)n(CCC#N)[nH]2)cc1 | 2.9 | -1.8 | 0.3 | 1.5 | 0.9 | 16.0* | 2.4 | 1.6 | 4.2
CC(=O)c1c[nH]c(C(=O)NCc2cccc(C(F)(F)F)c2)c1 | -6.2 | 0.1 | -0.8 | -2.8 | 3.2 | 92.1* | 94.0* | -0.3 | 77.5*
COc1ccc(CC2(c3ccccc3)NC(=O)NC2=O)cc1 (centres undefined) | · | 6.7 | -0.7 | -7.0 | · | -0.2 | · | · | ·
Cc1ccc(OCCC(=O)NNC(=O)c2ccccc2F)cc1 | · | 0.8 | 1.5 | -0.5 | -0.7 | -0.3 | · | · | ·
O=C(COC(=O)c1ccc(O)cc1O)Nc1nnc(-c2ccccc2)o1 | 24.6 | 10.8 | 0.8 | -2.9 | 0.7 | -0.2 | · | · | ·
CCCCCCCCNc1ncnc2ccccc12 | 83.1 | -4.0 | · | -2.3 | -7.9 | 11.1* | 24.7* | 46.0* | 7.8
Cc1c(NC(=O)/C(C#N)=C/c2ccc(-c3cccc(Cl)c3)o2)c(=O)n(-c2ccccc2)n1C | 16.3 | -2.6 | 2.2 | 0.3 | -11.6 | -0.5 | · | · | ·
Cc1[nH]c2ccccc2c1/C=N/Nc1nc2ccccc2[nH]1 | 15.3 | -6.7 | 2.6 | -5.9 | 143.3* | 8.3* | 29.4* | 8.6 | 29.9*
Cn1c(=O)c2[nH]c(C3CC3)nc2n(C)c1=O | · | -2.3 | 1.0 | -2.1 | · | -0.5 | · | · | ·
C/C(=N\NC(=O)C(O)(c1ccccc1)c1ccccc1)c1ccc(C)o1 | 0.7 | -1.4 | 0.7 | 0.8 | 1.6 | 0.0 | · | · | ·

Screening results: PubChem, several laboratories
